Assay results pooled from the literature.
Target: 1-phosphatidylinositol 3-phosphate 5-kinase (PIKFYVE, Homo sapiens, UniProt Q9Y2I7)

CN(C)c1nccc(-c2cnc3ncccn23)n1 has a remaining binding of 78% (binding; 1 µM).
CN(c1ccnc(CNc2nc(Nc3ccc4c(c3)CC(=O)N4)ncc2C(F)(F)F)n1)S(C)(=O)=O has a remaining binding of 100% (cell-free assay; competition with immobilised ligand; 1 µM).
The remaining binding of CC1CCCN1c1nccc(-c2cnn3ncccc23)n1 (stereo not drawn) is reported as 100% (binding; 1 µM).
CO[C@H]1CC[C@H](CNc2ccc(S(=O)(=O)NC(=O)c3ccc(N4CCN(CC5=C(c6ccc(Cl)cc6)CC(C)(C)CC5)CC4)cc3Oc3cnc4[nH]ccc4c3)cc2[N+](=O)[O-])CC1 has a remaining binding of 89% (cell-free assay; competition with immobilised ligand; 1 µM).
The remaining binding of COc1cnc(Nc2cccc(S(N)(=O)=O)c2)nc1N1CCN(c2ccccc2)CC1 is reported as 85% (binding; competition with immobilised ligand; 1 µM).
COc1ncc2cc3ccccc3nc2c1C#N gave a remaining binding of 90% (cell-free assay; competition with immobilised ligand; 5 µM).
CC(C)CC(=O)N1CCc2nc(-c3ccc(Br)cc3)nc(N(C)Cc3ccccc3)c2C1 has a remaining binding of 91% (cell-free assay; competition with immobilised ligand; 0.1 µM).
O=C(c1ccc(Nc2ncc(Cl)c(-c3cc4ccccc4s3)n2)cc1)N1CCC(N2CCCC2)CC1 has a remaining binding of 72% (binding; competition with immobilised ligand; 1 µM).
The remaining binding of CN([C@@H]1CCc2c(CC(=O)O)c3ccccc3n2C1)S(=O)(=O)c1ccc(F)cc1 is reported as 100% (cell-free assay; competition with immobilised ligand; 1 µM).
The remaining binding of F[C@@H]1CCN(c2nccc(-c3cnn4ncccc34)n2)C1 is reported as 82% (binding; 1 µM).
O=C(NCC1CCOCC1)c1n[nH]cc1NC(=O)c1c(F)cccc1F gave a remaining binding of 100% (binding; competition with immobilised ligand; 1 µM).
For O=C(c1ccc(Nc2nccc(-c3cc4ccccc4s3)n2)cc1)N1CCC(N2CCCC2)CC1, the remaining binding was 0.6% (binding; competition with immobilised ligand; 1 µM).
The remaining binding of Cc1cnn2ncc(-c3ccnc(N(C)C)n3)c2c1 is reported as 87% (binding; 1 µM).
The remaining binding of FC(F)(F)c1ccc2c(c1)nc(-c1cccnc1)n2C1CC1 is reported as 99% (cell-free assay; competition with immobilised ligand; 1 µM).
With CN(C)c1ncc(F)c(-c2cnn3ncccc23)n1 the remaining binding was 100% (binding; 1 µM).
The remaining binding of COc1cnc(Nc2cccc(S(N)(=O)=O)c2)nc1N1CCN(c2ccccc2)C(=O)C1 is reported as 100% (binding; competition with immobilised ligand; 1 µM).
C[C@@H]1CCN(c2nccc(-c3cnn4ncccc34)n2)C1 has a remaining binding of 99% (binding; 1 µM).
Cc1cnc(Nc2ccc(C(=O)N3CCC(N4CCCC4)CC3)cc2)nc1-c1cc2ccccc2s1 gave a remaining binding of 79% (binding; competition with immobilised ligand; 1 µM).
